Where “and” joins values, the source holds several entries; their conditions need not be identical. Equal entries are not always repeated. Where two headings read alike, the source gives them in different places.
Experiments:
H4IIE cells = assay: GSH levels in H4IIE rat hepatoma cells; type: cell-based; conditions: 24 h
Summary of the method: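 H4IIE rat hepatoma cells grown in MEM with 10% heat-inactivated FBS, non-essential amino acids and 1 mM pyruvate at 37 °C, 5% CO2. 3 × 10^6 cells exposed 24 h to 10–160 µM test compound (DMSO 0.5% final as control), then lysed in pH 7.0 phosphate/EDTA. Total GSH measured by enzymatic recycling on 1 µg protein (Bradford), expressed as fold over control. Two-sided tests, p < 0.05.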

[1] = Quantification of ILG in rat plasma and tissues by LC-MS-MS; type: in vivo
[2] = system: DMBA-induced mammary tumors; assay: DMBA-induced mammary carcinogenesis in rats; type: in vivo
[3] = system: quinone reductase-1 (QR-1); assay: QR-1 activity in rat tissues after dietary ILG; type: in vivo
[4] = system: glutathione S-transferase (GST); assay: GST activity in rat tissues after dietary ILG; type: in vivo; conditions: 10.0 g/kg diet; liver, colon, mammary gland
GSH = GSH level in rat tissues after dietary ILG; type: in vivo; conditions: 10.0 g/kg diet; liver, colon, mammary gland
[5] = system: DMBA-induced mammary tumors; conditions: preliminary study, 5.0 g/kg diet, cited from earlier work
[6] = system: QR-1 activity in mouse Hepa 1c1c7 cells; conditions: cited from earlier work
[7] = system: carcinogen-treated mouse mammary organ culture; conditions: at 10 µg/mL; cited from earlier work
[8] = Metabolism of ILG in the rat; type: in vivo; conditions: rat plasma after administration of ILG

SMILES: O=c1cc(-c2ccc(Br)cc2)oc2ccccc12 [4'-Bromoflavone, reference compound]
- GSH levels (H4IIE cells; H4IIE cells, 10 µM, positive control): significant increase in GSH levels

SMILES: O=C(/C=C/c1ccc(O)cc1)c1ccc(O)cc1O [ILG, 2′,4′,4-trihydroxychalcone]
- dose giving significant increase of total GSH (H4IIE cells; rat hepatoma cells): ≥ 80 µM
- Concentration of ILG in liver tissue ([1]; 7.50 g/kg diet + DMBA): 2.56 ± 0.96 µg/g tissue
- Concentration of ILG in mammary tissue ([1]; 7.50 g/kg diet + DMBA): 0.044 ± 0.014 µg/g tissue
- Concentration of ILG in plasma ([1]; 7.50 g/kg diet + DMBA): 57.81 ± 19.65 ng/mL and 57.8 ± 19.6 ng/mL
- Concentration of ILG in liver tissue ([1]; 10.0 g/kg diet): 3.25 ± 1.38 µg/g tissue
- Concentration of ILG in mammary tissue ([1]; 10.0 g/kg diet): 0.094 ± 0.043 µg/g tissue
- Concentration of ILG in plasma ([1]; 10.0 g/kg diet): 142.2 ± 35.9 ng/mL
- Concentration of ILG in liver tissue ([1]; 10.0 g/kg diet + DMBA): 4.71 ± 1.64 µg/g tissue
- Concentration of ILG in mammary tissue ([1]; 10.0 g/kg diet + DMBA): 0.084 ± 0.040 µg/g tissue
- Concentration of ILG in plasma ([1]; 10.0 g/kg diet + DMBA): 134.6 ± 47.2 ng/mL
- tumor latency ([2]; 7.5 and 10 g/kg diet during the entire study): increased tumor latency
- overall tumor incidence and multiplicity ([2]; 7.5 and 10 g/kg diet, after 84 days): increased the overall tumor incidence and multiplicity
- body weight ([2]; between the different groups, 7.5 and 10 g/kg diet): no significant differences in body weight
- QR-1 activity ([3]; colon, end of in vivo study): significantly elevated
- QR-1 activity ([3]; liver or mammary gland tissues): no significant induction
- GST activity [4]: significantly elevated only in the liver
- GSH levels (GSH): significantly elevated only in the liver
- incidence of mammary tumors ([5]; after 120 days): little effect on the incidence of mammary tumors
- tumor latency ([5]; one week prior and one week after DMBA): increased tumor latency
- adverse effects [5]: no adverse effects were detected
- CD, induction of QR-1 activity [6]: 2 µM
- inhibition in carcinogen-treated mouse mammary organ culture assay [7]: 76%

SMILES: O=C(/C=C/c1ccc(O)cc1)c1ccc(O[C@@H]2O[C@H](C(=O)O)[C@@H](O)[C@H](O)[C@H]2O)cc1O [MG5, 4′-glucuronosylisoliquiritigenin]
- relative abundance among the five glucuronides [8]: most abundant
